{"data": "Published values from different studies", "matrix": "plasma", "route": "intravenous", "note": "Lines come from different studies, so protocols differ."}
{"SMILES": "Cc1cc(S(=O)(=O)N[C@]2(C)C[C@@H](N3CCN(CC4CCN(c5ccc6c(c5F)n(C)c(=O)n6C5CCC(=O)NC5=O)CC4)CC3)C2)ccc1Nc1ncc(C(F)(F)F)c(N2CCC[C@](C)(O)C2)n1 (stereo partly drawn)", "system": "rat", "setting": "2 mg/kg", "Vd": "7 L/kg"}
{"SMILES": "CCOCC(=O)N1CCC[C@H](C(=O)NCc2nc(-c3ccc(C)nc3)cs2)C1", "system": "male Sprague-Dawley rat", "setting": "1 mg/kg", "Vd": "0.3 L/kg"}
{"SMILES": "COc1ccc(N(Cc2csc(-c3ccccc3)n2)C(=O)CCCCCC(=O)NO)cc1", "system": "female Sprague-Dawley rat", "setting": "5 mg/kg", "Vd": "441 L/kg"}
{"SMILES": "[2H]c1cc(C)c(NC(=O)c2cnc(Nc3cc(N4CCC(O)CC4)nc(C)n3)s2)c(Cl)c1", "system": "male Sprague-Dawley rat", "setting": "1 mg/kg", "Vd": "4.8 L/kg"}
{"SMILES": "CC(C)(N)COCC(=O)N1CCC[C@H](C(=O)NCc2nc(-c3ccc(C(F)(F)F)cc3)cs2)C1", "system": "male Sprague-Dawley rat", "setting": "1 mg/kg", "Vd": "4.3 L/kg"}
{"SMILES": "C[C@H]1CN(CC2CCN(c3ccc(C4CCC(=O)NC4=O)cc3F)CC2)CC[C@H]1NS(=O)(=O)c1ccc(Nc2ncc(C(F)(F)F)c(N3CCC[C@](C)(O)C3)n2)c(F)c1 (stereo partly drawn)", "system": "rat", "setting": "2 mg/kg", "Vd": "7 L/kg"}
{"SMILES": "Cc1nc(Nc2ncc(C(=O)Nc3c(C)cccc3Cl)s2)cc(N2CC[C@H](O)C2)n1", "system": "male Sprague-Dawley rat", "setting": "1 mg/kg, single dose", "Vd": "0.9 L/kg"}
{"SMILES": "NCCOCC(=O)N1CCC[C@H](C(=O)NCc2nc(-c3ccc(C(F)(F)F)cc3)cs2)C1", "system": "male Sprague-Dawley rat", "setting": "1 mg/kg", "Vd": "3.2 L/kg"}
{"SMILES": "C[C@]1(O)CCCN(c2nc(Nc3ccc(S(=O)(=O)N[C@@H]4CCN(CC5CCN(c6ccc(C7CCC(=O)NC7=O)cc6F)CC5)C[C@H]4F)cc3F)ncc2C(F)(F)F)C1 (stereo partly drawn)", "system": "rat", "setting": "2 mg/kg", "Vd": "5 L/kg"}
{"SMILES": "Cc1nc(Nc2ncc(C(=O)Nc3c(C)cccc3Cl)s2)cc(N2CC[C@H](N)C2)n1", "system": "male Sprague-Dawley rat", "setting": "1 mg/kg", "Vd": "16.4 L/kg"}
{"SMILES": "Cc1cc(S(=O)(=O)N[C@H]2CC[C@H](CN3CCN(c4ccc(C5CCC(=O)NC5=O)c(Cl)c4)CC3)CC2)ccc1Nc1ncc(C(F)(F)F)c(N2CCC[C@](C)(O)C2)n1 (stereo partly drawn)", "system": "rat", "setting": "2 mg/kg", "Vd": "3 L/kg"}
{"SMILES": "Cn1c(=O)c2[nH]cnc2n(C)c1=O", "system": "male Sprague-Dawley rat", "setting": "11.25 mg/kg", "Vd": "2.39 L/kg"}
{"SMILES": "Cc1nc(Nc2ncc(C(=O)Nc3c(C)cccc3Cl)s2)cc(N2CCN(CCO)CC2)n1", "system": "male Sprague-Dawley rat", "setting": "1 mg/kg", "Vd": "2.8 L/kg"}
{"SMILES": "CCOCC(=O)N1CCC[C@H](C(=O)NCc2nc(-c3ccc(C#N)nc3)cs2)C1", "system": "male Sprague-Dawley rat", "setting": "1 mg/kg", "Vd": "0.43 L/kg"}
{"SMILES": "COc1ccc(-c2coc3cc(O)cc(O)c3c2=O)cc1", "system": "rat", "setting": "2 mg/kg", "Vd": "0.81 L/kg"}
